Results as given in ChEMBL document CHEMBL1144547, “Synthesis, antimalarial, antileishmanial, antimicrobial, cytotoxicity, and methemoglobin (MetHB) formation activities of new 8-quinolinamines” (Bioorg Med Chem, 2007).
≈ marks a conversion by molar mass, not a printed value. Calls of active or inactive are those of the source. The rule behind the calls is not given here.

How the values were obtained:
[1] = test system: Cryptococcus neoformans; test: Antifungal activity against Cryptococcus neoformans ATCC 90113 after 68 to 72 hrs; assay type: functional, organism-based
[2] = test system: Pichia kudriavzevii; test: Antifungal activity against Candida krusei ATCC 6258 after 18 to 24 hrs; assay type: functional, organism-based
[3] = test system: Leishmania donovani; test: Antileishmanial activity against Leishmania donovani promastigotes by Alamar blue assay; assay type: functional, organism-based
[4] = test system: Candida albicans; test: Antifungal activity against Candida albicans ATCC 90028 after 18 to 24 hrs; assay type: functional, organism-based
[5] = test system: Nakaseomyces glabratus; test: Antifungal activity against Candida glabrata ATCC 90030 after 18 to 24 hrs; assay type: functional, organism-based
[6] = test system: Plasmodium falciparum; test: Antimalarial activity against chloroquine-sensitive Plasmodium falciparum D6; assay type: functional, organism-based
[7] = Selectivity index, Ratio of IC50 in Vero cells to IC50 in chloroquine-sensitive Plasmodium falciparum D6; assay type: functional
[8] = test system: Plasmodium falciparum; test: Antimalarial activity against chloroquine-resistant Plasmodium falciparum W2; assay type: functional, organism-based
[9] = Selectivity index, Ratio of IC50 in Vero cells to IC50 in chloroquine-resistant Plasmodium falciparum W2; assay type: functional
[10] = test system: Candida albicans; test: Antifungal activity against Candida albicans ATCC 90028 at 20 ug/mL after 18 to 24 hrs; assay type: functional, organism-based
[11] = test system: Plasmodium berghei; test: Antimalarial activity as parasite elimination against Plasmodium berghei in mice (Mus musculus) at 100 mg/kg/day peroral dose over 4 days; assay type: functional, organism-based
In short: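 Mice, 6 per group, infected with drug-sensitive P. berghei; oral dosing on days 0–3 post infection (×4); vehicle-only and chloroquine 10 mg/kg/day×4 oral controls. Curative means no parasites and survival to day D+60; suppressive means negative parasitaemia to D+7.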

[12] = Methemoglobin toxicity in human erythrocytes incubated with mouse liver microsomes assessed as MetHb formation at 20 ug/mL by biotransformation linked assay; parameters: species or system Erythrocyte, Microsome
In short: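 Compound at 20 µg/mL co-incubated 1 h at 37 °C, shaking, with mouse liver microsomes (500 µg protein), human erythrocytes (50% hematocrit suspension), NADPH-regenerating system, KCl, in 100 mM potassium phosphate pH 7.4; cells pelleted, lysed in Triton X-100 phosphate buffer pH 7.8; MetHb relative to total Hb by Evelyn–Malloy spectrophotometry; % versus vehicle control.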

[13] = test system: Vero; test: Cytotoxicity against Vero cells upto 23.8 ng/ml by neutral red assay; assay type: cell-based; settings: chlorocebus sabaeus, in the assay text read “23.8 µg/ml” for “23.8 ng/ml”
In short: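 Vero monkey kidney fibroblasts (ATCC), neutral red uptake read-out; compounds tested up to a highest concentration of 23.8 µg/mL.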

**Q.** With `C[C@@H]1[C@H](O)[C@@H](C)/C=C/C=C/C=C/C=C/C=C/C=C/C=C/[C@H](O[C@@H]2O[C@H](C)[C@@H](O)[C@H](N)[C@@H]2O)C[C@@H]2O[C@](O)(C[C@@H](O)C[C@@H](O)[C@H](O)CC[C@@H](O)C[C@@H](O)CC(=O)O[C@H]1C)C[C@H](O)[C@H]2C(=O)O` [AMPHOTERICIN B] as the molecule, how does the IC50 [1] read?
**A.** Its IC50 is 0.75 mg/L (≈ 0.812 µM).

**Q.** And the MFC [1]?
**A.** Its MFC is 1.5 mg/L (≈ 1.62 µM).

**Q.** And the IC50 [2]?
**A.** The IC50 was 0.6 mg/L (≈ 0.649 µM).

**Q.** What about the IC90 [3] of the same molecule?
**A.** Its IC90 is 0.35 mg/L (≈ 0.379 µM).

**Q.** What about the IC50 [4] of the same molecule?
**A.** Its IC50 is 0.25 mg/L (≈ 0.271 µM).

**Q.** And the IC50 [5]?
**A.** The IC50 was 0.07 mg/L (≈ 0.0758 µM).

**Q.** What about the MFC [5] of the same molecule?
**A.** The MFC was 0.625 mg/L (≈ 0.676 µM).

**Q.** What about the MIC [5] of the same molecule?
**A.** The MIC was 0.31 mg/L (≈ 0.335 µM).

**Q.** What does the source list for `C[C@@H]1CC[C@H]2[C@@H](C)C(=O)O[C@@H]3O[C@@]4(C)CC[C@@H]1[C@]32OO4` [ARTEMISININ]?
**A.** IC50 [6]: 0.0152 mg/L (≈ 0.0538 µM); Selectivity index [7]: 1565; IC50 [8]: 0.009 mg/L (≈ 0.0319 µM); Selectivity index [9]: 2644

**Q.** What does the source list for `N=C(N)c1ccc(OCCCCCOc2ccc(C(=N)N)cc2)cc1` [PENTAMIDINE]?
**A.** IC50 [3]: 1 mg/L (≈ 2.94 µM); IC90 [3]: 3.8 mg/L (≈ 11.2 µM)

**Q.** For `COc1cc(NC(C)CCCN)c2ncccc2c1` (stereo not given) [PRIMAQUINE], which Activity [3] is on record?
**A.** The Activity was “inactive”.

**Q.** What about the IC50 [3] of the same molecule?
**A.** Its IC50 is 19.9 mg/L (≈ 76.7 µM).

**Q.** And the Activity [10]?
**A.** The Activity was “inactive”.

**Q.** And the Activity [11]?
**A.** Its Activity is “inactive”.

**Q.** What about the Activity [12] of the same molecule?
**A.** Its Activity is 47.9%.

**Q.** And the Activity [13]?
**A.** The Activity was “Non-toxic”.
